Tests used:
[1] = molecular target: T1, Corticotropin-releasing factor receptor 1 (Homo sapiens, UniProt P34998); assay: Binding affinity for human corticotropin releasing factor receptor 1
T1 sequence (P34998 whole entry): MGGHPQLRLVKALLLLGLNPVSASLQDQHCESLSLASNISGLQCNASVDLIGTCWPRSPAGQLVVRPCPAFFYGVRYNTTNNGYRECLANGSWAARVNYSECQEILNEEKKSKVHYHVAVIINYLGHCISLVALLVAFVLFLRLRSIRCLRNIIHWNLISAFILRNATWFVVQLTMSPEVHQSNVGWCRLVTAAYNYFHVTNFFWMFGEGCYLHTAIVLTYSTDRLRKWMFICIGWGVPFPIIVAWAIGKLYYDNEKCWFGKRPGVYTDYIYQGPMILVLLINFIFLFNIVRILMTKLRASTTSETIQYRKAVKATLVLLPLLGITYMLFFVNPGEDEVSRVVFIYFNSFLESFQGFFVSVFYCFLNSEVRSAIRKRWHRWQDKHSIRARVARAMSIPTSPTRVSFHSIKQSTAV

[2] = Brain concentration to plasma concentration ratio (dissolved in DMSO) at 2 mg/kg of intravenous administration in rat after 2 h; format: ADME, organism-based; set-up: dose 2 mg/kg, route intravenous; conditions: brain and plasma, read-out: B/P
How it was run: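 Compound given intravenously to rats at 2 mg/kg in 10/10/80 Cremophor/DMSO/water at 1 mL/kg. Brain and plasma concentrations were measured at 2 h and expressed as a brain-to-plasma ratio.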

[3] = Volume of distribution (dissolved in DMSO) at 2 mg/kg of […] administration in rat was determined; format: ADME, organism-based; set-up: dose 2 mg/kg; conditions: in vivo
[4] = Volume of distribution (dissolved in DMSO) at 2 mg/kg of intravenous administration in rat was determined; format: ADME, organism-based; set-up: dose 2 mg/kg, route intravenous; conditions: in vivo
How it was run: (§1)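 Rats dosed with the compound at 10 mg/kg orally and 2 mg/kg intravenously, in 10/10/80 Cremophor/DMSO/water. Dosing volumes were 3 mL/kg p.o. and 1 mL/kg i.v. Plasma concentrations were followed over time to derive clearance, volume of distribution, terminal half-life, oral AUC and oral bioavailability.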

[5] = Terminal half life (dissolved in DMSO) at 2 mg/kg of intravenous administration in rat was determined; format: ADME, organism-based; set-up: dose 2 mg/kg, route intravenous; conditions: in vivo; how it was run: as §1
[6] = Terminal half life (dissolved in DMSO) at 2 mg/kg of intravenous administration in rat was determined; conditions: in vivo
[7] = Plasma clearance (dissolved in DMSO) at 2 mg/kg of intravenous administration in rat was determined
[8] = Maximum peak plasma concentration (dissolved in DMSO) at 10 mg/kg of p.o. administration in rat was determined; conditions: po
[9] = Plasma clearance (dissolved in DMSO) at 2 mg/kg of intravenous administration in rat was determined; format: ADME, organism-based; set-up: dose 2 mg/kg, route intravenous; how it was run: as §1
[10] = Mean plasma area under curve (dissolved in DMSO) at 10 mg/kg of oral administration in rat was determined; format: ADME, organism-based; set-up: dose 10 mg/kg, route oral; how it was run: as §1
[11] = Bioavailability (dissolved in DMSO) at 10 mg/kg of oral administration in rat was determined; format: ADME, organism-based; conditions: in vivo; how it was run: as §1

Row | Ki [1] | Compound | other results
1 | 7.1 nM | Cc1cc(C)c(-n2c3ccccc3n3c(CN(CC4CC4)CC(F)(F)F)c(C(F)(F)F)nc23)c(C)c1 | 
2 | 23 nM | CCCN(Cc1c(C(F)(F)F)nc2n(-c3c(C)cc(C)cc3C)c3ccccc3n12)CC1CC1 | Kp at 2 h [2]: 0.03; Vd [3]: 0.6 L/kg; Vd [4]: 0.6 L/kg; half-life [5]: 4.1 h; half-life [6]: 4.1 h; CL/F [7]: 5.1 mL/min/kg; Cmax [8]: 2380 ng/mL; clearance [9]: 5.1 mL/min/kg; AUC [10]: 11400 ng·h/mL; bioavailability [11]: 35%
3 | 930 nM | CCCN(CC1CC1)C(=O)c1c(CC)nc2n(-c3c(C)cc(C)cc3C)c3ccc(F)cc3n12 | 
4 | 1410 nM | CCN(CCC1CC1)Cc1c(C(F)(F)F)nc2n(-c3c(C)cc(C)cc3C)c3ccccc3n12 | 
5 | 704 nM | CCCCN(CC)Cc1c(C(F)(F)F)nc2n(-c3c(C)cc(C)cc3C)c3ccccc3n12 | 
6 | 573 nM | Cc1cc(C)c(-n2c3ccccc3n3c(CN(C)Cc4ccccc4)c(C(F)(F)F)nc23)c(C)c1 | 
7 | 150 nM | CCCN(Cc1c(CC)nc2n(-c3c(C)cc(C)cc3C)c3ccc(F)cc3n12)CC1CC1 | 
8 | 138 nM | C=CCN(CC=C)Cc1c(C(F)(F)F)nc2n(-c3c(C)cc(C)cc3C)c3ccccc3n12 | 
9 | 362 nM | CCCN(CCC1CC1)Cc1c(C(F)(F)F)nc2n(-c3c(C)cc(C)cc3C)c3ccccc3n12 | 
10 | 21 nM | CCCN(Cc1c(CC)nc2n(-c3c(C)cc(C)cc3C)c3ccccc3n12)CC1CC1 | 
11 | 250 nM | CCCN(CCc1ccccc1)Cc1c(C(F)(F)F)nc2n(-c3c(C)cc(C)cc3C)c3ccccc3n12 | 
12 | 26 nM | CCCN(Cc1c(C(F)(F)F)nc2n(-c3c(C)cc(C)cc3C)c3ccccc3n12)CC1CCC1 | 
13 | 360 nM | CCCN(CC1CC1)C(=O)c1c(C)nc2n(-c3c(C)cc(C)cc3C)c3ccccc3n12 | 
14 | 653 nM | Cc1cc(C)c(-n2c3ccccc3n3c(CN(CCC4CC4)CC(F)(F)F)c(C(F)(F)F)nc23)c(C)c1 | 
15 | 75 nM | CCCN(Cc1c(C(F)(F)F)nc2n(-c3c(C)cc(C)cc3C)c3ccccc3n12)CC(F)(F)F | 
16 | 4050 nM | CCCN(Cc1ccccc1)Cc1c(C(F)(F)F)nc2n(-c3c(C)cc(C)cc3C)c3ccccc3n12 | 
17 | 410 nM | CCCN(CCc1ccccc1)Cc1c(C(F)(F)F)nc2n(-c3ccc(C(C)C)cc3Br)c3ccccc3n12 | 
18 | 150 nM | CCCN(Cc1c(C(F)(F)F)nc2n(-c3ccc(C(C)C)cc3Br)c3ccccc3n12)CC1CC1 | 
19 | 291 nM | Cc1cc(C)c(-n2c3ccccc3n3c(CN(CCC(F)(F)F)CC(F)(F)F)c(C(F)(F)F)nc23)c(C)c1 | 
20 | 13 nM | Cc1cc(C)c(-n2c3ccccc3n3c(CN(CCC(F)(F)F)CC4CC4)c(C(F)(F)F)nc23)c(C)c1 | 
21 | 7710 nM | CCCCN(Cc1ccccc1)Cc1c(C(F)(F)F)nc2n(-c3c(C)cc(C)cc3C)c3ccccc3n12 | 

Row | Ki [1] | Compound | other results
22 | 53 nM | Cc1cc(C)c(-n2c3ccccc3n3c(CN(CC4CCC4)CC(F)(F)F)c(C(F)(F)F)nc23)c(C)c1 | 
23 | 54 nM | CC(C)c1ccc(-n2c3ccccc3n3c(CN(CC4CC4)CC4CC4)c(C(F)(F)F)nc23)c(Br)c1 | 
24 | 75 nM | CCCN(Cc1c(C(F)(F)F)nc2n(-c3c(C)cc(C)cc3C)c3ccccc3n12)CC(F)(F)C(F)(F)F | 
25 | 59 nM | CCCN(Cc1c(C)nc2n(-c3c(C)cc(C)cc3C)c3ccc(F)cc3n12)CC1CC1 | 
26 | 333 nM | Cc1cc(C)c(-n2c3ccccc3n3c(CN(CCc4ccccc4)CCc4ccccc4)c(C(F)(F)F)nc23)c(C)c1 | 
27 | 1600 nM | CCCN(CCc1ccccc1)Cc1c(C(F)(F)F)nc2n(-c3ccc(Cl)cc3Cl)c3ccccc3n12 | 
28 | 2770 nM | CCN(Cc1ccccc1)Cc1c(C(F)(F)F)nc2n(-c3c(C)cc(C)cc3C)c3ccccc3n12 | 
29 | 570 nM | CCCN(CC1CC1)C(=O)c1c(CC)nc2n(-c3c(C)cc(C)cc3C)c3ccccc3n12 | 
30 | 370 nM | CCCN(Cc1c(C(F)(F)F)nc2n(-c3ccc(Cl)cc3Cl)c3ccccc3n12)CC1CC1 | 
31 | 457 nM | Cc1cc(C)c(-n2c3ccccc3n3c(CN(CCC4CC4)CCC(F)(F)F)c(C(F)(F)F)nc23)c(C)c1 | 
32 | 11 nM | Cc1cc(C)c(-n2c3ccccc3n3c(CN(CC4CC4)CC4CC4)c(C(F)(F)F)nc23)c(C)c1 | 
33 | 68 nM | CCCN(CCC(F)(F)F)Cc1c(C(F)(F)F)nc2n(-c3c(C)cc(C)cc3C)c3ccccc3n12 | 
34 | 240 nM | FC(F)(F)c1nc2n(-c3ccc(Cl)cc3Cl)c3ccccc3n2c1CN(CC1CC1)CC1CC1 | 
35 | 744 nM | Cc1cc(C)c(-n2c3ccccc3n3c(CN(CCc4ccccc4)CC(F)(F)F)c(C(F)(F)F)nc23)c(C)c1 | 
36 | 28 nM | CCN(Cc1c(C(F)(F)F)nc2n(-c3c(C)cc(C)cc3C)c3ccccc3n12)CC1CC1 | 
37 | 618 nM | Cc1cc(C)c(-n2c3ccccc3n3c(CN(CCc4ccccc4)CCC(F)(F)F)c(C(F)(F)F)nc23)c(C)c1 | 
38 | 1180 nM | CCCN(CC1CC1)C(=O)c1c(C)nc2n(-c3c(C)cc(C)cc3C)c3ccc(F)cc3n12 | 
39 | 20 nM | CCCN(Cc1c(C)nc2n(-c3c(C)cc(C)cc3C)c3ccccc3n12)CC1CC1 | 
40 | 34 nM | Cc1cc(C)c(-n2c3ccccc3n3c(CN(CC4CC4)CC(F)(F)C(F)(F)F)c(C(F)(F)F)nc23)c(C)c1 | 
41 | 3560 nM | CCCN(CC1CC1)C(=O)c1c(C(F)(F)F)nc2n(-c3c(C)cc(C)cc3C)c3ccccc3n12 | 
